Legend:
Rattus norvegicus [1] = assay: Amount of the drug required to produce 50% antinociception when administered intracerebroventricularly; value ranges from 1.8-4.2; type: functional
Procedure, shortened: (§1)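 55 °C tail-flick test after a single injection by the route named in the line, with graded doses giving a dose-response. % antinociception = 100 × [test latency − control latency]/[15 − control latency]. A50 is the amount of drug giving 50% antinociception, derived from the dose-response curve.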

Rattus norvegicus [2] = assay: Amount of the drug required to produce 50% antinociception when administered intraperitoneally; value ranges from 11.8-18.0; type: functional; procedure, shortened: as §1
Rattus norvegicus [3] = assay: Amount of the drug required to produce 50% antinociception when administered intravenously; value ranges from 4.9-7.9; type: functional; procedure, shortened: as §1
Rattus norvegicus [4] = assay: Amount of the drug required to produce 50% antinociception when administered subcutaneously; value ranges from 10.2-17.0; type: functional; procedure, shortened: as §1
Rattus norvegicus [5] = assay: Amount of the drug required to produce 50% antinociception when administered subcutaneously; value ranges from 4.9-10.00; type: functional; procedure, shortened: as §1
Rattus norvegicus [6] = assay: Amount of the drug required to produce 50% antinociception when administered intracerebroventricularly; value ranges from 0.01-0.04; type: functional; procedure, shortened: as §1
Rattus norvegicus [7] = assay: Amount of the drug required to produce 50% antinociception when administered intraperitoneally; value ranges from 21.2-55.5; type: functional; procedure, shortened: as §1
Rattus norvegicus [8] = assay: Amount of the drug required to produce 50% antinociception when administered intravenously; value ranges from 8.5-15.2; type: functional; procedure, shortened: as §1
[9] = (§2) Opioid receptor activity was evaluated using guinea pig ileum (GPI) assay; type: tissue-based; conditions: Cavia porcellus
Opioid receptor = Opioid receptor (Mus musculus, UniProt P42866+P32300+P33534); assay: (§3) Opioid receptor activity was evaluated using mouse vas deferens (MVD) assay; type: tissue-based
[10] = molecular target: Delta-type opioid receptor (Homo sapiens, UniProt P41143); assay: Binding affinity towards Opioid receptor delta 1 was evaluated
Mu-type opioid receptor = Mu-type opioid receptor (Homo sapiens, UniProt P35372); assay: Binding affinity towards Opioid receptor mu 1 was evaluated
Mus musculus = species: Mus musculus; assay: as §3; type: functional, organism-based
[11] = as §2; type: functional, tissue-based; conditions: Cavia porcellus
Rattus norvegicus [12] = assay: Amount of the drug required to produce 50% antinociception when administered subcutaneously; value ranges from 15.9-26.0; type: functional; procedure, shortened: as §1
Rattus norvegicus [13] = assay: Amount of the drug required to produce 50% antinociception when administered intracerebroventricularly; value ranges from 0.05-0.09; type: functional; procedure, shortened: as §1
Rattus norvegicus [14] = assay: Amount of the drug required to produce 50% antinociception when administered intraperitoneally; value ranges from 124.0-151.8; type: functional; procedure, shortened: as §1
Rattus norvegicus [15] = assay: Amount of the drug required to produce 50% antinociception when administered intravenously; value ranges from 35.4-60.7; type: functional; procedure, shortened: as §1

Sequence of Delta-type opioid receptor (P41143 whole entry): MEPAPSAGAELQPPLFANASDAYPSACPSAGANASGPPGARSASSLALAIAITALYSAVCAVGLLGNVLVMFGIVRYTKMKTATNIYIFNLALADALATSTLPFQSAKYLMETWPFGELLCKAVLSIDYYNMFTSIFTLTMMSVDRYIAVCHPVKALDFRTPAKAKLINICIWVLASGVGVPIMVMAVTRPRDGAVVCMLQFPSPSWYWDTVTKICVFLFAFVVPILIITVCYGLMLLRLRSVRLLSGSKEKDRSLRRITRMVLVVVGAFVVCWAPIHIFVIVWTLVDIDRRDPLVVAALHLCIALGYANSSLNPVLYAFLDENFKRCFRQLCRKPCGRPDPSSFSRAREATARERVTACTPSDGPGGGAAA
Sequence of Mu-type opioid receptor (P35372 whole entry): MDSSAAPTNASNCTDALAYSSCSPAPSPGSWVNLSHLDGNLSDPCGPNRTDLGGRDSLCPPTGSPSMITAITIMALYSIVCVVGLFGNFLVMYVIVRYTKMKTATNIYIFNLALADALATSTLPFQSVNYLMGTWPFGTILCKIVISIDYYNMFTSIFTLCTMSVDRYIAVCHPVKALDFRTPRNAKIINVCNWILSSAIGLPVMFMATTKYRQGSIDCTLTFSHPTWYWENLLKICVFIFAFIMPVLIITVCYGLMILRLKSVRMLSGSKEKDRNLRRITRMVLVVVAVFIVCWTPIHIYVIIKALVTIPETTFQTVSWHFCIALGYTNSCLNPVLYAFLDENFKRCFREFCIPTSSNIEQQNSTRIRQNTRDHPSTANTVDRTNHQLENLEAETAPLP

## CN1CC[C@]23c4c5ccc(O)c4O[C@H]2[C@@H](O)C=C[C@H]3[C@H]1C5 [MORPHINE]
Rattus norvegicus [1]
  A50: 2.7 nM
Rattus norvegicus [2]
  A50: 14.6 mM/kg
Rattus norvegicus [3]
  A50: 6.3 mM/kg
Rattus norvegicus [4]
  A50: 13.2 mM/kg

## CC(C)C[C@H](NC(=O)[C@H](Cc1ccccc1)NC(=O)CNC(=O)[C@H](NC(=O)[C@@H](N)Cc1ccc(O)cc1)[C@H](C)O)C(=O)N[C@@H](CO[C@H]1O[C@@H](CO)[C@H](O)[C@@H](O)[C@H]1O)C(N)=O [listing 1 of 2 here]
Rattus norvegicus [5]
  A50: 7.2 mM/kg
Rattus norvegicus [6]
  A50: 0.02 nM
Rattus norvegicus [7]
  A50: 34.3 mM/kg
Rattus norvegicus [8]
  A50: 11.4 mM/kg

## CC(C)C[C@H](NC(=O)[C@H](Cc1ccccc1)NC(=O)CNC(=O)[C@H](NC(=O)[C@@H](N)Cc1ccc(O)cc1)[C@H](C)O)C(=O)N[C@@H](CO)C(N)=O [listing 1 of 2 here]
[9]
  IC50: 25 nM
Opioid receptor
  IC50: 2.7 nM
[10]
  IC50: 2.4 nM
Mu-type opioid receptor
  IC50: 4 nM

## CC(C)C[C@H](NC(=O)[C@H](Cc1ccccc1)NC(=O)CNC(=O)[C@H](NC(=O)[C@@H](N)Cc1ccc(O)cc1)[C@H](C)O)C(=O)N[C@@H](CO[C@H]1O[C@@H](CO)[C@H](O)[C@@H](O)[C@H]1O)C(N)=O [listing 2 of 2 here]
Mus musculus
  IC50: 1.6 nM
[10]
  IC50: 3.4 nM
Mu-type opioid receptor
  IC50: 8.2 nM
[11]
  IC50: 33.8 nM

## CC(C)C[C@H](NC(=O)[C@H](Cc1ccccc1)NC(=O)CNC(=O)[C@H](NC(=O)[C@@H](N)Cc1ccc(O)cc1)[C@H](C)O)C(=O)N[C@@H](CO)C(N)=O [listing 2 of 2 here]
Rattus norvegicus [12]
  A50: 20.3 mM/kg
Rattus norvegicus [13]
  A50: 0.07 nM
Rattus norvegicus [14]
  A50: 137.2 mM/kg
Rattus norvegicus [15]
  A50: 46.4 mM/kg

Source: ChEMBL document CHEMBL1133766, “Enkephalin glycopeptide analogues produce analgesia with reduced dependence liability” (J Med Chem, 2000)
